Results published in PubChem BioAssay AID489030 (Sanford-Burnham Center for Chemical Genomics, 2010).
The whole screen tested about 330,000 compounds, of which about 2,400 (0.73%) were called active. Rule for the calls: active = inhibition of at least 40% at 20 µM; inactive = the rest. Many of the other results were omitted from the sample, so actives are more common in it than they were.

target: Apoptotic protease-activating factor 1 (Homo sapiens) (UniProt O14727); test: blockers of Apaf-1-driven caspase-3 activation – biochemical, DEVD-Rh110 fluorescence, uHTS, primary screen (AID 489030); conditions: reconstituted apoptosome caspase-3 activity, at 20 µM, stronger effect = higher value;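 note: plate controls were DMSO wells for no effect and DEVD-CHO caspase inhibitor wells for full effect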
Sequence (O14727 whole entry, looked up): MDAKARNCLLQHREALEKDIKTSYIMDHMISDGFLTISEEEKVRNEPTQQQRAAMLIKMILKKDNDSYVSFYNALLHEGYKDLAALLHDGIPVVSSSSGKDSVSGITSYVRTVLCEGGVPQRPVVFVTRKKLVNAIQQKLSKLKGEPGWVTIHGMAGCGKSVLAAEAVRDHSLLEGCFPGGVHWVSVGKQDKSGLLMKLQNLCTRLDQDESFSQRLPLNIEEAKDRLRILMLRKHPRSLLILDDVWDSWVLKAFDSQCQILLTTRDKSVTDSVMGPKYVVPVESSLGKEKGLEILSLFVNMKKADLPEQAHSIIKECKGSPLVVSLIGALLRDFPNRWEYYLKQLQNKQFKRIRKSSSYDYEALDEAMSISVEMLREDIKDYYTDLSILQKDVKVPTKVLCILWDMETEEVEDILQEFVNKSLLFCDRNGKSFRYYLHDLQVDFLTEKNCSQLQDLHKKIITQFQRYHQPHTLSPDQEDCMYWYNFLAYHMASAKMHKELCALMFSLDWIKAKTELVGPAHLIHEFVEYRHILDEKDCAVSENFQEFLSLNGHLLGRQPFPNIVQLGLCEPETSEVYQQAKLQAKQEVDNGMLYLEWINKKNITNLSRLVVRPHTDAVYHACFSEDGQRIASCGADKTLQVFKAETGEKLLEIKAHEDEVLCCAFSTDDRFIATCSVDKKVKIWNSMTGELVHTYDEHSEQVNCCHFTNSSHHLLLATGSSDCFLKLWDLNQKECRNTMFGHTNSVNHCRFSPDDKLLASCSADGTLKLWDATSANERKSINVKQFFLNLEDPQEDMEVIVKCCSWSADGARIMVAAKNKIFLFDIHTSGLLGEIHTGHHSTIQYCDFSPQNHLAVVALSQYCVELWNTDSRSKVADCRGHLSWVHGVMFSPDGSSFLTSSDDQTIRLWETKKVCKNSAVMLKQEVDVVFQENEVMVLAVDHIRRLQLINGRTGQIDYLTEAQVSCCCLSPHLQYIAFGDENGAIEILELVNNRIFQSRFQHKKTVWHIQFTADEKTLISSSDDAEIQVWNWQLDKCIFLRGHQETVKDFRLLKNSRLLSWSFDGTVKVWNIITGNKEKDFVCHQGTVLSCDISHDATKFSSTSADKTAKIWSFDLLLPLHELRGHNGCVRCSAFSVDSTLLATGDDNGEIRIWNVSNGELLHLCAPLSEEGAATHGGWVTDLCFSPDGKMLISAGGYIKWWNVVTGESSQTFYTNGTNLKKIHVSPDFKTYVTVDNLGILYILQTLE
Summary of the method: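 Material: biochemical Apaf-1 apoptosome reconstitution. Medium: Hepes buffer, pH 7.5. Also added: cytochrome c activation, bis-DEVD rhodamine 110 substrate. Timing: 30 min compound preincubation, 50 min activation, room temperature. Measured by: rhodamine 110 fluorescence at Ex 480/Em 540 nm.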

inhibition, active:
CCCCN(CCCC)CCC(O)c1cc2c(Cl)cc(Cl)cc2c2cc(C(F)(F)F)ccc12 (stereo unspecified) 48.9%, CC(C)Cn1c(N)c(C(=O)NCc2cccs2)c2nc3ccccc3nc21 63.4%, C[C@@H](CN1CCC[C@H]1CN1C(N)=NC[C@@H]1Cc1ccccc1)N1C[C@@H](Cc2ccccc2)N(CCCC2CCCC2)C1=N 70.9%, O=S(=O)(Nc1ccc(O)c2ccccc12)c1ccc(OC(F)(F)F)cc1 60.9%, CCN1C[C@@H]2[C@@H]3C(=O)N(Cc4ccccc4)C(=O)[C@@H]3[C@](Cc3ccccc3)(C(=O)OC)N2C1=NC1CCCCC1 41.2%, Cc1ccc(C(=O)N/N=C\c2cc(Br)c(Br)o2)cn1 75.4%, COc1ccc(S(=O)(=O)/N=C2\C=C(NS(=O)(=O)c3ccccc3)C(=O)c3ccccc32)cc1 79.2%, O=c1cc(N2CCCCC2)c(-c2ccccc2)nn1Cc1cccc(F)c1 44%, CN(C)S(=O)(=O)c1ccc2oc(SCC(=O)Nc3ccccc3F)nc2c1 61.1%, N#Cc1c(N2CCCCC2)nc(N)c2c(N)nc(SCC(=O)O)cc12 96%, CCOC(=O)N1CCC(NC(=O)C(C)n2c3ccccc3c3cnn(C)c(=O)c32)CC1 (stereo unspecified) 44.6%, O=C(Cc1cc(=O)[nH][nH]1)N/N=C/c1ccccc1[N+](=O)[O-] 40.8%, CN(C)CCCN(C(=O)c1ccc(S(=O)(=O)N2CCCCCC2)cc1)c1nc2ccc(Br)cc2s1 60.4%

inhibition, inactive:
O=C(CC1N=C2c3ccccc3N=C(SCc3ccccc3Cl)N2C1=O)NCc1ccco1 (stereo unspecified) 21.1%, CC[C@@H](C)[C@@H](C(=O)N1CCN(C(=O)OC(C)(C)C)CC1)n1cc(CCC(=O)O)nn1 -7.69%, c1ccc(-c2cc(N3CCCCC3)c3ccccc3n2)cc1 -0.639%, C#CCOCCOCCOCCNc1nc(N2CCN(C(=O)[C@H](CCCN=C(N)N)n3cc(C(N)[C@@H](C)CC)nn3)CC2)nc(N2CCN(C(=O)[C@H](CO)n3cc([C@@H](N)C(C)C)nn3)CC2)n1 (stereo partly specified) 1.97%, Cc1c(NS(=O)(=O)c2cc(C(=O)NCCc3ccc(F)cc3)cc(Cl)c2Cl)c(=O)n(-c2ccccc2)n1C 16%, CCC(C)Sc1nc2c(c(=O)[nH]c(=O)n2C)n1CC(O)COc1cccc2ccccc12 (stereo unspecified) 22.5%, C=C(C)CSc1nc(N)c2c3c(sc2n1)CCC3 -16.8%, O=C(NCc1cccs1)c1cc(-c2ccccn2)nc2ccc(Br)cc12 5.9%, CCCCN1C(N)=NC[C@@H]1Cc1ccccc1 13.2%, CCCNC(=O)OC[C@H]1O[C@H](CCO/N=C/[C@@H](NS(=O)(=O)c2ccc(C)cc2)[C@H](C)/C=C/CC(=O)OC)C=C[C@@H]1Oc1ccc(OC)cc1 9.15%, COC(=O)c1ccc(COC(=O)C2CCN(S(=O)(=O)c3c(Cl)cccc3Cl)CC2)o1 0.83%, O=C(CO/N=C/c1ccccc1OC(F)F)NC1CCCC1 0.277%, CCOC(=O)C1CCN(C(=O)c2ccccc2N(C)S(=O)(=O)c2ccccc2)CC1 2.95%, CCOc1ccc(N(CC(=O)NCCc2ccc(OC)cc2)S(C)(=O)=O)cc1 5.5%, O=C(c1ccc(Br)o1)N1CCN(CCOc2ccccc2)CC1 5.93%, COc1ccc(N2CCN(c3ccc([N+](=O)[O-])nc3)CC2)cc1 -5.77%, CCc1nnc(SCc2cccc(F)c2)nc1CC 14.3%, CN1CCC(CN)(N2CCN(c3ccccc3)CC2)CC1 6.96%, CCC/C=C(\CCC)C(NC(=O)Cc1ccccc1)c1ccc(C(=O)OC)cc1 (stereo unspecified) 7.48%, COc1ccc(NC(=O)CN(C)S(=O)(=O)c2ccccc2)cc1OC -3.33%, COc1ccc(S(=O)(=O)N(C)C)cc1NC(=O)CSc1ncccn1 -1.98%, CNC(=O)NC(=O)CSc1nnc(-c2ccc(F)cc2)n1CC1CCCO1 (stereo unspecified) -8.1%, CCN(CC)CCCSc1nc2ccccc2s1 -0.516%, COc1ccc(-c2nc3cnccn3c2NC2CCCCC2)cc1-c1cccc(Cl)c1 36.9%, COC(=O)Cc1csc(/N=C/c2c(O)n(-c3cccc(C(F)(F)F)c3)c(=O)c3ccccc23)n1 -1.6%, CCN(CC(=O)NCc1cccs1)C(=O)c1ccc(OC)c(S(=O)(=O)N2CCOCC2)c1 5.14%, CCOc1ccc(CNC(=O)C2CCCN(c3nnc(C)c4c(C)n(-c5ccccc5)nc34)C2)cc1 (stereo unspecified) 23.8%, CCN1C(=NCC(C)C)N[C@@H](CCc2ccccc2)[C@H](C(=O)NCC(C)C)[C@H]1C 4.1%, COc1ccc(C2/C(=C(/O)c3ccccc3)C(=O)C(=O)N2C)c(OC)c1 (stereo unspecified) 2.34%, COC(=O)c1ccc(NC(=O)c2cc3c(CO)cnc(C)c3oc2=Nc2cccc(C(N)=O)c2)cc1 -28.9%, Cc1cc(C)c(C(N)=O)c(Cl)n1 -5.56%, CC(C)OC(=O)C(C#N)c1nc2ccccc2nc1N1CCN(Cc2ccccc2)CC1 (stereo unspecified) 10.2%, O=C(c1snnc1-c1ccccc1)N1CCOCC1 -11.7%, COCCc1nn2c(=O)cc(COC(=O)c3cc(OC)c(OC)c(OC)c3)nc2s1 -4.08%, CCOC(=O)C1CCN(S(=O)(=O)c2c(C)noc2C)CC1 1.33%, Cc1ccc(Cl)c(OCC(=O)N(C)CC(=O)Nc2ccc(N3CCOCC3)cc2)c1 7.19%, CCOC(=O)c1ccc(NC(=O)c2c(NCc3ccccc3)[nH]c(=O)[nH]c2=O)cc1 3.08%, O=C(NCCCN1CCOCC1)c1ccccc1NS(=O)(=O)c1ccc(F)cc1 -4.73%, C/C(=N\NC(=O)c1cc(-c2ccc(O)cc2)nc2ccccc12)c1cccnc1 7.65%, COc1cc(OC)cc(-c2sc3ccc(OC)cc3c2-c2ccc3cc[nH]c3c2)c1 7.8%, COC(=O)c1ccc(N2CCOCC2)c(NC(=O)c2ccc(Br)o2)c1 -17.7%, CCOC(=O)c1cnc(SC)nc1Sc1ccc(Cl)cc1Cl 14%, Cc1cc(C)c(NC(=S)N2CCCC2C(=O)O)c(C)c1 (stereo unspecified) -0.801%, CCN(CC)CCn1c(N)c(S(=O)(=O)c2ccccc2)c2nc3ccccc3nc21 12%, CCCC(NS(=O)(=O)c1ccc(OC)cc1)C(=O)O (stereo unspecified) -6.54%, N=c1ccn(CC(=O)NC(N)=O)c2ccccc12 -8.89%, O=C(NCc1ccccc1Cl)C1CCN(c2ncnc3c2nc2n3CCCCC2)CC1 -6.54%, CCOC(=O)N1CCC(NC(=O)CCc2ccccc2)CC1 -3.62%, O=C1CSc2ccc(C(=O)NCc3ccccn3)cc2N1 -4.15%, COc1cc(C2C(C(=O)c3cccs3)=C(O)C(=O)N2CCN2CCOCC2)ccc1OCCC(C)C (stereo unspecified) 6.88%, CC(=O)c1c(C)[nH]c(C(=O)COC(=O)CCOc2ccc(C)cc2)c1C 9.54%, CCC(CO)Oc1cc(NC(=O)c2cccc3ccccc23)c2ncn(C(C)C)c2c1 (stereo unspecified) 29.6%, CCOc1ccc(N2CC(C(=O)NCc3ccccn3)CC2=O)cc1 (stereo unspecified) 1.44%, CCOC(=O)C1Sc2[nH]c(=O)sc2C(c2ccc(Cl)cc2)C1C(=O)OCC (stereo unspecified) 2.05%, COc1ccc(OC)c(C(c2nnnn2C(C)(C)C)N2CCc3ccccc3C2)c1 (stereo unspecified) 11.5%, COc1ccc(C(=O)NNc2cc(C)nc(NNC(=O)c3ccc(OC)cc3)n2)cc1 8.09%, COc1ccc(OC)c(NC(=S)N2CCc3ccccc3C2)c1 -1.06%, CCC(CC)c1nnc(NC(=O)C2=COCCO2)s1 3.27%
